A selection: hits, their analogues and other compounds. The true share with any hit is near 1.2%.
ARNT TACC3 PPI: disruptors of ARNT/TACC3 protein interaction, primary screen, biochemical, AlphaScreen, single concentration; AlphaScreen His-ARNT PAS-B/GST-TACC3 binding, luminescence; TACC3 fragment carries E629A point mutation; inhibition, % at 9.99 µM; 390,000 compounds, 0.66% hits;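 active = mean inhibition of replicates at least 50% and at least half of replicates each reaching 50%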
CAL PDZ FP-1: CAL PDZ peptide-binding inhibitors, primary screen, biochemical, fluorescence polarization, Cer-tagged CAL PDZ, HTS | purified CAL PDZ, TMR-peptide fluorescence polarization, 1 h | inhibition, % at 20 µM | 330,000 compounds, 0.02% hits;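 active = highest replicate inhibition of at least 40%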
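Test system: tagged CAL PDZ domain / Buffer or medium: sodium phosphate/NaCl buffer pH 7.4 with TCEP, IgG, Thesit / Reagent: TMR-labelled reporter peptide T*-PRC34 bound in PDZ groove / Compound dosing: single point, 20 µM / Schedule: 1 h incubation at room temperature before polarization reading / Technique: fluorescence polarization (mP) / Benchmarks: unlabelled peptide, DMSO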
CaV13 ICDI inh: Disruptors of the CACNA1D IQ motif to Ca2+-dependent inactivation inhibitor domain association, primary screening, Förster resonance energy transfer in intact living …; inhibition, % at 12.3 µM; 340,000 compounds, 0.098% hits; AID 743397; HEK cells, CFP/YFP FRET ICDI-IQ, plate reader, 10 min; percent FRET-ratio fall versus neutral wells;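 active = mean replicate inhibition of at least 30% and at least 1% of replicates passing that level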
CAL PDZ FP-2: untagged CAL PDZ binding inhibitors, primary screen, biochemical, fluorescence polarization, HTS; 300,000 compounds, 0.92% hits; inhibition, % at 24.9 µM; Golgi-associated PDZ and coiled-coil motif-containing protein (Homo sapiens), Q9HD26; purified CAL PDZ, TMR-peptide fluorescence polarization, 1 h;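 active = mean inhibition of at least 30% with at least half of replicates also reaching 30%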
ARNT Alpha ctr-1: AlphaScreen signal interference compounds, dose response, artefact control for ARNT-TACC3 interaction inhibitor project, biochemical, luminescence, cherry-pick | shares compounds with ARNT TACC3 PPI | His-ARNT PASB-GST AlphaScreen artifact counter-screen | AC50, µM (top dose mostly 68 µM) | 1,200 compounds, 50% hits | AID 651705, 2012;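 active = every separate test run was called active for a drop in luminescence, with AC50 within twice the top valid dose, actives reach about 71 µM in these data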
ARNT Alpha ctr-2: AlphaScreen signal interference by compounds, dose response, artefact control for ARNT/TACC3 disruptor project, biochemical, dual-tagged ARNT, dry powder. 45 compounds, 70% hits. Dual-tagged His-ARNT PASB-GST AlphaScreen artifact counter-screen. AID 720564, 2013. AC50, µM. shares compounds with ARNT TACC3 PPI;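 active = luminescence drop, with half-maximal potency fitted within twice the sample's top valid dose, cut at about 70 µM in these data; inactive = the rest, including signal moving the wrong way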
A number is an active result; i = inactive; nt = not tested or not shown; + = active, no number.

SMILES	ARNT TACC3 PPI	CAL PDZ FP-1	CaV13 ICDI inh	CAL PDZ FP-2	ARNT Alpha ctr-1	others
C[C@@H]1CN([C@H](C)CO)C(=O)c2cccc(NC(=O)c3ccncc3)c2O[C@@H]1CN(C)Cc1ccc(-c2ccccc2)cc1	+	nt	nt	nt	i
C/C(=N\NC(=O)C(C)Oc1ccc([N+](=O)[O-])cc1)c1ccccn1 (stereo not drawn)	54.0	i	i	nt	34.1µM
CC(C)c1ccc(O)c(NC(=O)c2cncc(Br)c2)c1	i	i	i	i	nt
CNC(=O)C[C@@H]1CC[C@H]2[C@@H](COc3ccc(NC(=O)C(C)C)cc3C(=O)N2C)O1	i	nt	nt	nt	nt
O=[N+]([O-])c1cccc(/C=N/Nc2nc(NCc3ccccc3)nc(N3CCOCC3)n2)c1O	59	i	i	i	14µM
Cc1ccc(S(=O)(=O)N2CCOCC2)cc1NC(=O)CNCc1ccccn1	65.2	i	i	i	49.7µM
Cc1[nH][nH]c(=O)c1C(c1ccc(-c2ccccc2C(=O)O)o1)c1c(C)[nH][nH]c1=O	54	i	i	i	i
Cc1ccc(Nc2nc(-c3ccccn3)nnc2-c2ccccc2)cn1	nt	nt	nt	nt	0.42µM
CC(C)NC(=O)Nc1ccc2c(c1)C(=O)N([C@H](C)CO)C[C@H](C)[C@@H](CN(C)C(=O)Cc1ccccc1)OCCCC[C@H](C)O2	97	nt	nt	nt	i
Nc1nnc2c(n1)CCCC2	55	i	i	i	i
CCOc1cc(CNCc2ccccn2)cc(Cl)c1OC	53	i	i	nt	i
Cc1ccc(S(=O)(=O)Cn2nnnc2C(c2ccccc2)N2CCN(c3ccccc3)CC2)cc1 (stereo not drawn)	58	i	nt	i	i
CCCC#Cc1cnc2c(c1)C(=O)N([C@H](C)CO)C[C@@H](C)[C@@H](CN(C)C(=O)C1CCC1)O2	i	nt	nt	nt	nt
O=C(c1cccnc1)N1CC[C@@H]2[C@H](CO)Nc3ccc(-c4ccccc4)cc3[C@@H]21	i	nt	nt	nt	nt
O=C(N/N=C/c1cc([N+](=O)[O-])ccc1O)c1ccncc1	56.6	i	i	i	12.4µM
COc1ccc(-c2oc3cc(O)c(OC)c(O)c3c(=O)c2OC)cc1O	56	i	i	i	i
O=C(N/N=C/c1cc(Br)ccc1OC(=O)c1ccc(Br)cc1)c1ccncc1	61.1	i	i	i	56.4µM
C[C@@H]1CN([C@@H](C)CO)C(=O)c2cc(C#C[C@@H](C)O)cnc2O[C@@H]1CN(C)CC1CCOCC1	i	nt	nt	nt	nt
CN(C)CCCNC(=O)C[C@@H]1CC[C@@H]2[C@@H](COc3ccc(NC(=O)NC4CCCC4)cc3C(=O)N2C)O1	i	nt	nt	nt	nt
COc1cccc(-c2cnc3c(c2)C(=O)N([C@H](C)CO)C[C@H](C)[C@H](CN(C)S(=O)(=O)c2cn(C)cn2)O3)c1	i	nt	nt	nt	nt
C/C=C/c1ccc([C@H]2[C@@H](CO)N(Cc3ccccn3)[C@@H]2CNC(C)=O)cc1	30.1	nt	nt	nt	i
COC(=O)C1=COC(C)C2CN3CCc4c([nH]c5cc(OC)c(OC)cc45)C3CC12 (stereo not drawn)	63.3	i	nt	i	71.1µM
CCCCN(CC)c1nc(N)c2c(N)nc(OCC)cc2c1C#N	10.3	i	i	i	i
COc1ccc([Si](C)(C)[C@H]2[C@H](CCO)O[C@@]3(C(=O)N4c5c(cc(OC)cc53)C(C)=CC4(C)C)[C@@H]2C)cc1	i	nt	nt	nt	nt
C[C@H](CO)N1C[C@H](C)[C@@H](CN(C)S(=O)(=O)c2cn(C)cn2)Oc2ccc(NC(=O)CCN3CCOCC3)cc2C1=O	i	nt	nt	nt	nt
SMILES	ARNT TACC3 PPI	CAL PDZ FP-1	CaV13 ICDI inh	CAL PDZ FP-2	ARNT Alpha ctr-1	others
O=C(Nc1ncc2ccccc2n1)c1cc(-c2ccccc2)on1	nt	nt	nt	nt	i
CCOc1cc(/C=N/NC(=O)CSc2cccc3cccnc23)ccc1O	63.1	i	i	i	i
COc1cccc(-c2cn(CC[C@H]3CC[C@@H](NC(=O)CN(C)C)[C@H](CO)O3)nn2)c1	i	nt	nt	nt	nt
O=c1oc2ccccc2c(O)c1C=NCc1ccccn1	58	i	nt	i	i
O=C(C1CCCC1)N1CCCCN2[C@H](CO)[C@H](c3ccc(-c4cccc(F)c4)cc3)[C@@H]2C1	i	nt	nt	nt	nt
CCn1cc(/C=N\NC(=O)c2c[nH]c3ccccc23)c(C)n1	i	i	i	i	nt
CCN(CC)C(=O)CSc1nnc(-c2ccccn2)n1-c1ccc(C)c(C)c1	52	nt	i	i	i
COc1ccc(CNC(=O)C[C@H]2CC[C@@H]3[C@@H](COc4ccc(NC(=O)C5CC5)cc4C(=O)N3C)O2)cc1	i	nt	nt	nt	nt
CCCSC1=C(C#N)C(c2ccc(O)c(OC)c2)CC(=O)N1 (stereo not drawn)	i	i	i	nt	nt
Cc1noc(C)c1S(=O)(=O)Nc1ccc2c(c1)C(=O)N([C@@H](C)CO)C[C@H](C)[C@H](CN(C)C)OCCCC[C@@H](C)O2	i	nt	nt	nt	nt
C/C=C/c1ccc([C@H]2[C@@H](CO)N(Cc3ccccn3)[C@H]2CNC(=O)CC)cc1	41.4	nt	nt	nt	i
C[C@@H]1CN([C@H](C)CO)C(=O)c2cc(N(C)C)ccc2O[C@H]1CN(C)S(=O)(=O)c1cccs1	i	nt	nt	nt	nt
Cn1c(SCC(=O)N/N=C/c2ccncc2)nc2ccccc21	i	i	i	i	nt
Cc1ccc(C2=CSC3=NS(=O)(=O)CCN23)cc1	50	i	i	i	i
C[C@H](CO)N1C[C@H](C)[C@H](CN(C)C(=O)Nc2cccc3ccccc23)Oc2c(NC(=O)Nc3ccc(F)cc3)cccc2C1=O	i	nt	nt	nt	nt
O=C(Oc1c(CN2CCOCC2)cc(Cl)c2cccnc12)c1ccccc1	52	i	i	47	i
COc1ccccc1NC(=O)CSc1n[nH]c(-c2ccccn2)n1	61	i	i	nt	11µM
C[C@H](CO)N1C[C@H](C)[C@H](CN(C)C(=O)Nc2cccc3ccccc23)OCCCC[C@H](C)Oc2ccc(NC(=O)CCCN(C)C)cc2C1=O	59	nt	nt	nt	i
CC(C)NC(=O)Nc1ccc2c(c1)C(=O)N([C@H](C)CO)C[C@H](C)[C@H](CN(C)C(=O)c1ccncc1)OCCCC[C@H](C)O2	i	nt	nt	nt	nt
COCC(=O)Nc1ccc2nc3n(c(=O)c2c1)CCCCC3	i	i	i	i	nt
CC(C)Nc1nc(-c2ccccn2)nc(-c2ccccc2)c1C#N	nt	i	i	i	nt
Cc1ccc(C2(C)NC(=O)N(CC(=O)Nc3nc(-c4ccccn4)cs3)C2=O)cc1 (stereo not drawn)	54	i	i	i	33µM
O=C(NCCCn1ccnc1)c1ccc2nccnc2c1	58.1	i	i	nt	i
O=C(NN=Cc1c(O)ccc2ccccc12)c1ccncc1	56.3	i	i	i	49.1µM
O=C(c1ccccn1)N1CC[C@H]2[C@H](CO)Nc3ccc(Br)cc3[C@H]21	i	nt	nt	nt	nt
